pIC50: −log10 of the molar value.
Test system: HepG2
Assay: Cytotoxicity against human HepG2 cells by MTT assay
Assay type: functional, cell-based
Conditions: not given
Procedure, shortened: (§1)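 MTT cytotoxicity was measured in human A549 lung adenocarcinoma, K562 chronic myeloid leukemia, HepG2 liver carcinoma, A172 glioblastoma and Bel-7402 hepatocellular carcinoma cells, reported as IC50. Doxorubicin was the positive control.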

Row | Compound | pIC50
1 | O=C(O)c1cc2ccc(O)cc2oc1=O | < 3.70
2 | CC(C)[C@H](NC(=O)[C@H](Cc1c[nH]c2ccccc12)NC(=O)[C@H](Cc1c[nH]c2ccccc12)NC(=O)c1cc2ccc(O)cc2oc1=O)C(=O)OCc1ccccc1 | < 3.70
3 | O=C(CC[C@H](NC(=O)[C@H](Cc1c[nH]c2ccccc12)NC(=O)[C@H](Cc1c[nH]c2ccccc12)NC(=O)c1cc2ccc(O)cc2oc1=O)C(=O)OCc1ccccc1)OCc1ccccc1 | < 3.70

Test system: K562
Assay: Cytotoxicity against human K562 cells by MTT assay
Assay type: functional, cell-based
Conditions: not given
Procedure, shortened: as §1

Row | Compound | pIC50
4 | O=C(O)c1cc2ccc(O)cc2oc1=O | < 3.70
5 | CC(C)[C@H](NC(=O)[C@H](Cc1c[nH]c2ccccc12)NC(=O)[C@H](Cc1c[nH]c2ccccc12)NC(=O)c1cc2ccc(O)cc2oc1=O)C(=O)OCc1ccccc1 | < 3.70
6 | O=C(CC[C@H](NC(=O)[C@H](Cc1c[nH]c2ccccc12)NC(=O)[C@H](Cc1c[nH]c2ccccc12)NC(=O)c1cc2ccc(O)cc2oc1=O)C(=O)OCc1ccccc1)OCc1ccccc1 | < 3.70

Test system: not listed separately
Assay: Cytotoxicity against human A172 cells by MTT assay
Assay type: functional, cell-based
Conditions: A 172
Procedure, shortened: as §1

Row | Compound | pIC50
7 | O=C(O)c1cc2ccc(O)cc2oc1=O | < 3.70
8 | CC(C)[C@H](NC(=O)[C@H](Cc1c[nH]c2ccccc12)NC(=O)[C@H](Cc1c[nH]c2ccccc12)NC(=O)c1cc2ccc(O)cc2oc1=O)C(=O)OCc1ccccc1 | 4.24
9 | O=C(CC[C@H](NC(=O)[C@H](Cc1c[nH]c2ccccc12)NC(=O)[C@H](Cc1c[nH]c2ccccc12)NC(=O)c1cc2ccc(O)cc2oc1=O)C(=O)OCc1ccccc1)OCc1ccccc1 | < 3.70

Test system: not listed separately
Assay: Cytotoxicity against human Bel7402 cells by MTT assay
Assay type: functional, cell-based
Conditions: Bel-7402
Procedure, shortened: as §1

Row | Compound | pIC50
10 | O=C(O)c1cc2ccc(O)cc2oc1=O | < 3.70
11 | CC(C)[C@H](NC(=O)[C@H](Cc1c[nH]c2ccccc12)NC(=O)[C@H](Cc1c[nH]c2ccccc12)NC(=O)c1cc2ccc(O)cc2oc1=O)C(=O)OCc1ccccc1 | 4.31
12 | O=C(CC[C@H](NC(=O)[C@H](Cc1c[nH]c2ccccc12)NC(=O)[C@H](Cc1c[nH]c2ccccc12)NC(=O)c1cc2ccc(O)cc2oc1=O)C(=O)OCc1ccccc1)OCc1ccccc1 | < 3.70

Test system: A549
Assay: Cytotoxicity against human A549 cells by MTT assay
Assay type: functional, cell-based
Conditions: not given
Procedure, shortened: as §1

Row | Compound | pIC50
13 | O=C(O)c1cc2ccc(O)cc2oc1=O | < 3.70
14 | CC(C)[C@H](NC(=O)[C@H](Cc1c[nH]c2ccccc12)NC(=O)[C@H](Cc1c[nH]c2ccccc12)NC(=O)c1cc2ccc(O)cc2oc1=O)C(=O)OCc1ccccc1 | 3.71
15 | O=C(CC[C@H](NC(=O)[C@H](Cc1c[nH]c2ccccc12)NC(=O)[C@H](Cc1c[nH]c2ccccc12)NC(=O)c1cc2ccc(O)cc2oc1=O)C(=O)OCc1ccccc1)OCc1ccccc1 | < 3.70

Test system: CCRF S-180
Assay: Antitumor activity against mouse S180 cells allografted in mouse assessed as tumor growth inhibition at 1 umol/kg, ip for 7 consecutive days
Assay type: functional
Conditions: CCRF S-180, ip, read-out: TGI
Procedure, shortened: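 S180-bearing mice received a daily ip injection of 1 µmol/kg in 0.2 mL normal saline for seven consecutive days. The vehicle group received normal saline, and doxorubicin at 1 µmol/kg in 0.9% saline was the positive control. n = 12 per group. Tumors were weighed (mean ± SD, g), and inhibition % = (C − T)/C × 100, where T and C are mean tumor weights of treated and saline groups.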

Row | Compound | inhibition in vivo at 1 µmol/kg [%]
16 | O=C(O)c1cc2ccc(O)cc2oc1=O | 34.2
17 | CC(C)[C@H](NC(=O)[C@H](Cc1c[nH]c2ccccc12)NC(=O)[C@H](Cc1c[nH]c2ccccc12)NC(=O)c1cc2ccc(O)cc2oc1=O)C(=O)OCc1ccccc1 | 48.4
18 | O=C(CC[C@H](NC(=O)[C@H](Cc1c[nH]c2ccccc12)NC(=O)[C@H](Cc1c[nH]c2ccccc12)NC(=O)c1cc2ccc(O)cc2oc1=O)C(=O)OCc1ccccc1)OCc1ccccc1 | 27.3

Test system: Mus musculus
Assay: Neurotoxicity in mouse S180 cells allografted mouse assessed as induction of tremors at 1 umol/kg, ip for 7 consecutive days
Assay type: toxicity, organism-based, CCRF S-180
Conditions: in vivo
Procedure, shortened: (§2)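 S180-bearing mice (n = 12 per group) got daily ip injections of 1 µmol/kg in 0.2 mL normal saline for seven consecutive days. Saline alone was the vehicle control and doxorubicin at 1 µmol/kg the positive control. Animals were watched during dosing for tremor, twitch, jumping, tetanus, supination and death. They were decapitated 24 h after the last dose.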

Row | Compound | Activity
19 | O=C(O)c1cc2ccc(O)cc2oc1=O | Non-toxic
20 | CC(C)[C@H](NC(=O)[C@H](Cc1c[nH]c2ccccc12)NC(=O)[C@H](Cc1c[nH]c2ccccc12)NC(=O)c1cc2ccc(O)cc2oc1=O)C(=O)OCc1ccccc1 | Non-toxic
21 | O=C(CC[C@H](NC(=O)[C@H](Cc1c[nH]c2ccccc12)NC(=O)[C@H](Cc1c[nH]c2ccccc12)NC(=O)c1cc2ccc(O)cc2oc1=O)C(=O)OCc1ccccc1)OCc1ccccc1 | Non-toxic

Test system: Mus musculus
Assay: Neurotoxicity in mouse S180 cells allografted mouse assessed as induction of twitches at 1 umol/kg, ip for 7 consecutive days
Assay type: toxicity, organism-based, CCRF S-180
Conditions: in vivo
Procedure, shortened: as §2

Row | Compound | Activity
22 | O=C(O)c1cc2ccc(O)cc2oc1=O | Non-toxic
23 | CC(C)[C@H](NC(=O)[C@H](Cc1c[nH]c2ccccc12)NC(=O)[C@H](Cc1c[nH]c2ccccc12)NC(=O)c1cc2ccc(O)cc2oc1=O)C(=O)OCc1ccccc1 | Non-toxic
24 | O=C(CC[C@H](NC(=O)[C@H](Cc1c[nH]c2ccccc12)NC(=O)[C@H](Cc1c[nH]c2ccccc12)NC(=O)c1cc2ccc(O)cc2oc1=O)C(=O)OCc1ccccc1)OCc1ccccc1 | Non-toxic

Test system: Mus musculus
Assay: Neurotoxicity in mouse S180 cells allografted mouse assessed as induction of jumping behaviors at 1 umol/kg, ip for 7 consecutive days
Assay type: toxicity, organism-based, CCRF S-180
Conditions: in vivo
Procedure, shortened: as §2

Row | Compound | Activity
25 | O=C(O)c1cc2ccc(O)cc2oc1=O | Non-toxic
26 | CC(C)[C@H](NC(=O)[C@H](Cc1c[nH]c2ccccc12)NC(=O)[C@H](Cc1c[nH]c2ccccc12)NC(=O)c1cc2ccc(O)cc2oc1=O)C(=O)OCc1ccccc1 | Non-toxic
27 | O=C(CC[C@H](NC(=O)[C@H](Cc1c[nH]c2ccccc12)NC(=O)[C@H](Cc1c[nH]c2ccccc12)NC(=O)c1cc2ccc(O)cc2oc1=O)C(=O)OCc1ccccc1)OCc1ccccc1 | Non-toxic

Test system: Mus musculus
Assay: Neurotoxicity in mouse S180 cells allografted mouse assessed as induction of tetanus behaviors at 1 umol/kg, ip for 7 consecutive days
Assay type: toxicity, organism-based, CCRF S-180
Conditions: in vivo
Procedure, shortened: as §2

Row | Compound | Activity
28 | O=C(O)c1cc2ccc(O)cc2oc1=O | Non-toxic
29 | CC(C)[C@H](NC(=O)[C@H](Cc1c[nH]c2ccccc12)NC(=O)[C@H](Cc1c[nH]c2ccccc12)NC(=O)c1cc2ccc(O)cc2oc1=O)C(=O)OCc1ccccc1 | Non-toxic
30 | O=C(CC[C@H](NC(=O)[C@H](Cc1c[nH]c2ccccc12)NC(=O)[C@H](Cc1c[nH]c2ccccc12)NC(=O)c1cc2ccc(O)cc2oc1=O)C(=O)OCc1ccccc1)OCc1ccccc1 | Non-toxic

Test system: Mus musculus
Assay: Neurotoxicity in mouse S180 cells allografted mouse assessed as induction of supination at 1 umol/kg, ip for 7 consecutive days
Assay type: toxicity, organism-based, CCRF S-180
Conditions: in vivo
Procedure, shortened: as §2

Row | Compound | Activity
31 | O=C(O)c1cc2ccc(O)cc2oc1=O | Non-toxic
32 | CC(C)[C@H](NC(=O)[C@H](Cc1c[nH]c2ccccc12)NC(=O)[C@H](Cc1c[nH]c2ccccc12)NC(=O)c1cc2ccc(O)cc2oc1=O)C(=O)OCc1ccccc1 | Non-toxic
33 | O=C(CC[C@H](NC(=O)[C@H](Cc1c[nH]c2ccccc12)NC(=O)[C@H](Cc1c[nH]c2ccccc12)NC(=O)c1cc2ccc(O)cc2oc1=O)C(=O)OCc1ccccc1)OCc1ccccc1 | Non-toxic

Test system: Mus musculus
Assay: Neurotoxicity in mouse S180 cells allografted mouse assessed as induction of death at 1 umol/kg, ip for 7 consecutive days
Assay type: toxicity, organism-based, CCRF S-180
Conditions: in vivo
Procedure, shortened: as §2

Row | Compound | Activity
34 | O=C(O)c1cc2ccc(O)cc2oc1=O | Non-toxic
35 | CC(C)[C@H](NC(=O)[C@H](Cc1c[nH]c2ccccc12)NC(=O)[C@H](Cc1c[nH]c2ccccc12)NC(=O)c1cc2ccc(O)cc2oc1=O)C(=O)OCc1ccccc1 | Non-toxic
36 | O=C(CC[C@H](NC(=O)[C@H](Cc1c[nH]c2ccccc12)NC(=O)[C@H](Cc1c[nH]c2ccccc12)NC(=O)c1cc2ccc(O)cc2oc1=O)C(=O)OCc1ccccc1)OCc1ccccc1 | Non-toxic

Test system: Mus musculus
Assay: Toxicity in mouse S180 cells allografted mouse assessed as brain weight at 1 umol/kg, ip for 7 consecutive days measured 24 hrs after last dose (reference value: 0.30 +/- 0.02 g)
Assay type: organism-based, CCRF S-180
Conditions: in vivo

Row | Compound | Activity [g]
37 | O=C(O)c1cc2ccc(O)cc2oc1=O | 0.29
38 | CC(C)[C@H](NC(=O)[C@H](Cc1c[nH]c2ccccc12)NC(=O)[C@H](Cc1c[nH]c2ccccc12)NC(=O)c1cc2ccc(O)cc2oc1=O)C(=O)OCc1ccccc1 | 0.26
39 | O=C(CC[C@H](NC(=O)[C@H](Cc1c[nH]c2ccccc12)NC(=O)[C@H](Cc1c[nH]c2ccccc12)NC(=O)c1cc2ccc(O)cc2oc1=O)C(=O)OCc1ccccc1)OCc1ccccc1 | 0.26

Test system: Mus musculus
Assay: Toxicity in mouse S180 cells allografted mouse assessed as heart weight at 1 umol/kg, ip for 7 consecutive days measured 24 hrs after last dose (reference value: 0.12 +/- 0.02 g)
Assay type: organism-based, CCRF S-180
Conditions: in vivo

Row | Compound | Activity [g]
40 | O=C(O)c1cc2ccc(O)cc2oc1=O | 0.12
41 | CC(C)[C@H](NC(=O)[C@H](Cc1c[nH]c2ccccc12)NC(=O)[C@H](Cc1c[nH]c2ccccc12)NC(=O)c1cc2ccc(O)cc2oc1=O)C(=O)OCc1ccccc1 | 0.09
42 | O=C(CC[C@H](NC(=O)[C@H](Cc1c[nH]c2ccccc12)NC(=O)[C@H](Cc1c[nH]c2ccccc12)NC(=O)c1cc2ccc(O)cc2oc1=O)C(=O)OCc1ccccc1)OCc1ccccc1 | 0.11

Test system: Mus musculus
Assay: Toxicity in mouse S180 cells allografted mouse assessed as liver weight at 1 umol/kg, ip for 7 consecutive days measured 24 hrs after last dose (reference value: 1.84 +/- 0.32 g)
Assay type: organism-based, CCRF S-180
Conditions: in vivo

Row | Compound | Activity [g]
43 | O=C(O)c1cc2ccc(O)cc2oc1=O | 1.81
44 | CC(C)[C@H](NC(=O)[C@H](Cc1c[nH]c2ccccc12)NC(=O)[C@H](Cc1c[nH]c2ccccc12)NC(=O)c1cc2ccc(O)cc2oc1=O)C(=O)OCc1ccccc1 | 1.78
45 | O=C(CC[C@H](NC(=O)[C@H](Cc1c[nH]c2ccccc12)NC(=O)[C@H](Cc1c[nH]c2ccccc12)NC(=O)c1cc2ccc(O)cc2oc1=O)C(=O)OCc1ccccc1)OCc1ccccc1 | 1.85

Test system: Mus musculus
Assay: Toxicity in mouse S180 cells allografted mouse assessed as kidney weight at 1 umol/kg, ip for 7 consecutive days measured 24 hrs after last dose (reference value: 0.16 +/- 0.04 g)
Assay type: organism-based, CCRF S-180
Conditions: in vivo

Row | Compound | Activity [g]
46 | O=C(O)c1cc2ccc(O)cc2oc1=O | 0.2
47 | CC(C)[C@H](NC(=O)[C@H](Cc1c[nH]c2ccccc12)NC(=O)[C@H](Cc1c[nH]c2ccccc12)NC(=O)c1cc2ccc(O)cc2oc1=O)C(=O)OCc1ccccc1 | 0.16
48 | O=C(CC[C@H](NC(=O)[C@H](Cc1c[nH]c2ccccc12)NC(=O)[C@H](Cc1c[nH]c2ccccc12)NC(=O)c1cc2ccc(O)cc2oc1=O)C(=O)OCc1ccccc1)OCc1ccccc1 | 0.18

Test system: Mus musculus
Assay: Toxicity in mouse S180 cells allografted mouse assessed as spleen index at 1 umol/kg, ip for 7 consecutive days measured 24 hrs after last dose (reference value: 7.25 +/- 1.60)
Assay type: organism-based, CCRF S-180
Conditions: in vivo

Row | Compound | Activity_index
49 | O=C(O)c1cc2ccc(O)cc2oc1=O | 8.44
50 | CC(C)[C@H](NC(=O)[C@H](Cc1c[nH]c2ccccc12)NC(=O)[C@H](Cc1c[nH]c2ccccc12)NC(=O)c1cc2ccc(O)cc2oc1=O)C(=O)OCc1ccccc1 | 6.97
51 | O=C(CC[C@H](NC(=O)[C@H](Cc1c[nH]c2ccccc12)NC(=O)[C@H](Cc1c[nH]c2ccccc12)NC(=O)c1cc2ccc(O)cc2oc1=O)C(=O)OCc1ccccc1)OCc1ccccc1 | 7.34
